A selection: hits, their analogues and other compounds. The true share with any hit is near 2.4%.
SIAE inh: human SIAE inhibitors, primary screen, biochemical, fluorescence polarization, FP-Rh probe, 1536-well HTS | inhibition, % at 9.66 µM | SIAE FP-Rh probe binding | Sialate O-acetylesterase (Homo sapiens), Q9HAT2 | AID 1053197, 2014 | 370,000 compounds, 0.69% hits;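 active = inhibition above a cutoff: mean of compounds within the control limits plus 3 SD of those, cut at about 17% in these data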
PRMT1 FP inh: PRMT1 methyltransferase inhibitors, primary screen, biochemical, fluorescence polarization. Protein arginine N-methyltransferase 1 (Homo sapiens), Q99873. recombinant PRMT1, activity-based probe fluorescence polarization. inhibition, % at 2.79 µM. 370,000 compounds, 1.3% hits;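 active = inhibition above about 21% made by adding two undisclosed values, limit read from the data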
HTRA1 inh: HTRA1 serine protease inhibitors, primary screen, biochemical, fluorescence polarization, HTS; recombinant HTRA1, FP-rhodamine activity-based probe; inhibition, % at 5.96 µM; 340,000 compounds, 0.5% hits; AID 504803, 2011; in the data active = inhibition above about 36%
Target sequence (Q92743 whole entry, looked up): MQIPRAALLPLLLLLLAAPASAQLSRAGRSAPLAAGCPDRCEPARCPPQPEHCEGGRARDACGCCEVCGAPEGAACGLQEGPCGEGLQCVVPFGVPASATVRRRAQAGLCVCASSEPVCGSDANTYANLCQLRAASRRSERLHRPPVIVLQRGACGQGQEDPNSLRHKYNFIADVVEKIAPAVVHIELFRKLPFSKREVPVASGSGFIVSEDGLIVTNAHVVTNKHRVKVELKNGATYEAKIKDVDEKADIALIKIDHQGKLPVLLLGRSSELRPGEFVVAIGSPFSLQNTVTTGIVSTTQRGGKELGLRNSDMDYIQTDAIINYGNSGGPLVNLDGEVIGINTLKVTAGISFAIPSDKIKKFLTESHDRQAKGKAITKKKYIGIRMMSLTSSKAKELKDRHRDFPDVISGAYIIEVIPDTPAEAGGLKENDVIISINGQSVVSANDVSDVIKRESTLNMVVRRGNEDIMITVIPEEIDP
JMJD2C inh: inhibitors of GASC-1 histone demethylase, primary screen, biochemical, fluorescence, DELFIA europium | inhibition, % at 2.35 µM | 330,000 compounds, 0.069% hits | GST-JMJD2C(1-420) H3K9me3 demethylation | Lysine-specific demethylase 4C (Homo sapiens), Q9H3R0;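 active = more than half of a compound's replicate wells show inhibition beyond 50%, single wells judged on their own value; inconclusive = some, but no more than half, of replicates pass 50% inhibition; inactive = no replicate passes 50% inhibition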;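 note: signal counts dimethyl H3K9 product captured on neutravidin plate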
mABHD4 FP: ABHD4 inhibitors, primary screen, biochemical, fluorescence polarization, mouse; purified mABHD4, FP-Rh probe fluorescence polarization; inhibition, % at 8.92 µM; 370,000 compounds, 0.54% hits; AID 720543, 2013;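 active = inhibition exceeding the mean over every tested compound plus 3 SD, cut at about 30% in these data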
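Assay system: mABHD4 protein; medium: HEPES pH 7.0, NaCl, Pluronic buffer; dosing: 8.92 µM, single dose; schedule: 45 min + 60 min at 25 °C; signal: FP readout, ex 525 nm / em 598 nm; read-out: normalized percent inhibition of probe labeling; repeats: single replicate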
SIAE inh conf: human SIAE inhibitors, retest, confirmation, biochemical, fluorescence polarization, FP-Rh probe, triplicate. 2,300 compounds, 13% hits. inhibition, % at 9.66 µM. shares compounds with SIAE inh. SIAE FP-Rh activity-based probe;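 active = mean inhibition of the replicates above the hit cutoff set in the primary screen, cut at about 17% in these data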;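 note: inhibitors lower polarization as more probe stays unbound to SIAE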
Hits are given with their value; i = inactive; ? = inconclusive; nt = not tested or not shown.

SMILES	SIAE inh	PRMT1 FP inh	HTRA1 inh	JMJD2C inh	mABHD4 FP	SIAE inh conf
CC(=O)N1Cc2cnnn2-c2ccccc2C1C#N (stereo unspecified)	i	i	i	nt	i	nt
NP(=O)(OCCCc1ccccc1)Oc1ccc(Cl)cc1 (stereo unspecified)	49	i	i	?	i	46
CC(=O)Nc1ccccc1C(=O)OCc1ccc(F)cc1	i	i	i	i	i	nt
CC(C)CCOP(N)(=O)Oc1ccccc1Cl (stereo unspecified)	39	i	i	i	i	30
COc1cc2c(cc1O)C[C@H]1c3c(cc(O)c(OC)c3-2)CCN1C	i	i	i	nt	i	nt
N#Cc1c(/N=C/c2ccc(O)cc2O)sc2c1C1CCN2CC1	i	i	i	i	i	nt
Cc1ccnc(-n2c(C)nc3ccccc3c2=O)c1	i	i	i	i	i	nt
COP(=S)(OC)Oc1ccc(Sc2ccc(OP(=S)(OC)OC)cc2)cc1	i	i	i	nt	i	nt
C/C(=N\N1CCCCCC1)c1c(O)n(-c2ccccc2)c(=O)[nH]c1=O	50	i	i	i	i	i
O=c1[nH]c(O)c(N=Nc2ccc3c(c2)OCCO3)c(=O)[nH]1	17	i	i	i	i	i
O=C(c1ccc2c(c1)N(Cc1ccc(F)cc1)CCS2)N1CCC2(CC1)OCCO2	18	i	i	i	i	i
CCOC(=O)c1c(/N=C/C2C(=O)NC(=S)NC2=O)sc(C)c1C	nt	nt	nt	i	nt	nt
Cn1cc(C=C2C(=O)NC(=O)NC2=O)c2ccccc21	47	i	i	i	i	i
